Data from ChEMBL document CHEMBL1212794, “Efficacy of clarithromycin against experimentally induced pneumonia caused by clarithromycin-resistant Haemophilus influenzae in mice” (2010).
Values after ≈ are worked out from the molar mass of the structure shown. Active and inactive are the calls of the source. The rule behind the calls is not given here.

Key:
Haemophilus influenzae [1] = assay: Antibacterial activity against nontypeable beta-lactamase-negative ampicillin-resistant Haemophilus influenzae 4437 infected in mouse ddY assessed as decrease in viable bacterial count at 40 mg/kg, po bid for 3 days; type: functional
In short: (§1)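 Male ddY SPF mice, 6 weeks old, with a tube placed into the main bronchus 7 days before intratracheal challenge under pentobarbital. Drug given in DMSO orally twice daily from 24 h post-infection for 3 days. Mice killed 12 h after the last dose. Lungs homogenized in 1.0 ml PBS, serially diluted and plated on chocolate agar overnight at 37°C, 5% CO2. Four experiments.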

Haemophilus influenzae [2] = assay: Antibacterial activity against nontypeable beta-lactamase-negative ampicillin-resistant Haemophilus influenzae 4437 infected in mouse ddY assessed as decrease in viable bacterial count at 100 mg/kg, po bid for 3 days; type: functional; in short: as §1
Mus musculus [3] = assay: Antiinflammatory activity against nontypeable beta-lactamase-negative ampicillin-resistant Haemophilus influenzae 4437 infected in mouse ddY assessed as decrease in total cell count in bronchoalveolar lavage fluid at 40 mg/kg, po bid for 3 days; type: functional, organism-based; set-up: dose 40 mg/kg; settings: Lung
In short: (§2)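 Intubated ddY mice challenged intratracheally, then dosed orally twice daily from 24 h for 3 days and lavaged 12 h after the last dose (3 × 1.0 ml saline, pooled). Total cells counted with Turk stain. Differentials counted on 100 cytocentrifuged cells stained with Diff-Quick. Four experiments.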

Haemophilus influenzae [4] = assay: Antibacterial activity against nontypeable beta-lactamase-negative ampicillin-resistant Haemophilus influenzae 4437; type: functional
In short: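 MIC by CLSI broth dilution in Haemophilus Test Medium, inoculum 10^5 CFU/ml, tested in duplicate. β-lactamase production checked by nitrocefin test.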

Mus musculus [5] = assay: Antiinflammatory activity against nontypeable beta-lactamase-negative ampicillin-resistant Haemophilus influenzae 4437 infected in mouse ddY assessed as decrease in total cell count in bronchoalveolar lavage fluid at 100 mg/kg, po bid for 3 days; type: functional, organism-based; set-up: dose 100 mg/kg; settings: Lung; in short: as §2
Mus musculus [6] = assay: Antiinflammatory activity against nontypeable beta-lactamase-negative ampicillin-resistant Haemophilus influenzae 4437 infected in mouse ddY assessed as decrease in IL1-beta level in bronchoalveolar lavage fluid at 40 mg/kg, po bid for 3 days relative to control; type: functional, organism-based; set-up: dose 40 mg/kg; settings: Lung
In short: (§3)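 Intubated ddY mice challenged intratracheally, then dosed orally twice daily from 24 h for 3 days and killed 12 h after the last dose. BAL done with 3 × 1.0 ml saline, pooled per animal. MIP-2 and IL-1β in BAL fluid measured by mouse ELISA kits. Four experiments.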

Mus musculus [7] = assay: Antiinflammatory activity against nontypeable beta-lactamase-negative ampicillin-resistant Haemophilus influenzae 4437 infected in mouse ddY assessed as decrease in neutrophil count in bronchoalveolar lavage fluid at 100 mg/kg, po bid for 3 days relative to control; type: functional, organism-based; set-up: dose 100 mg/kg; settings: Lung; in short: as §2
Mus musculus [8] = assay: Antiinflammatory activity against nontypeable beta-lactamase-negative ampicillin-resistant Haemophilus influenzae 4437 infected in mouse ddY assessed as decrease in neutrophil count in bronchoalveolar lavage fluid at 40 mg/kg, po bid for 3 days; type: functional, organism-based; set-up: dose 40 mg/kg; settings: Lung; in short: as §2
Mus musculus [9] = assay: Antiinflammatory activity against nontypeable beta-lactamase-negative ampicillin-resistant Haemophilus influenzae 4437 infected in mouse ddY assessed as decrease in MIP-2 level in bronchoalveolar lavage fluid at 40 mg/kg, po bid for 3 days relative to control; type: functional, organism-based; set-up: dose 40 mg/kg; settings: Lung; in short: as §3
Mus musculus [10] = assay: Antiinflammatory activity against nontypeable beta-lactamase-negative ampicillin-resistant Haemophilus influenzae 4437 infected in mouse ddY assessed as decrease in IL1-beta level in bronchoalveolar lavage fluid at 100 mg/kg, po bid for 3 days relative to control; type: functional, organism-based; set-up: dose 100 mg/kg; settings: Lung; in short: as §3
Mus musculus [11] = assay: Antiinflammatory activity against nontypeable beta-lactamase-negative ampicillin-resistant Haemophilus influenzae 4437 infected in mouse ddY assessed as decrease in MIP-2 level in bronchoalveolar lavage fluid at 100 mg/kg, po bid for 3 days relative to control; type: functional, organism-based; set-up: dose 100 mg/kg; settings: Lung; in short: as §3
Mus musculus [12] = assay: Antiinflammatory activity against nontypeable beta-lactamase-negative ampicillin-resistant Haemophilus influenzae infected in mouse ddY assessed as inflammatory changes in lung at 40 mg/kg, po bid for 3 days relative to control; type: functional, organism-based; set-up: dose 40 mg/kg
In short: (§4)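 Intubated ddY mice challenged intratracheally, then dosed orally twice daily for 3 days. Lungs fixed in 10% buffered formalin, stained with hematoxylin and eosin, and examined at ×200 for inflammatory cell infiltration of alveoli and bronchioles.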

Mus musculus [13] = assay: Antiinflammatory activity against nontypeable beta-lactamase-negative ampicillin-resistant Haemophilus influenzae infected in mouse ddY assessed as inflammatory changes in lung at 100 mg/kg, po bid for 3 days relative to control; type: functional, organism-based; set-up: dose 100 mg/kg; in short: as §4
Haemophilus influenzae [14] = assay: Antibacterial activity against macrolide-resistant Haemophilus influenzae 4437 infected in NCI-H292 cells assessed as decrease in viable bacterial count at 64 ug/ml by 3-h invasion assay; type: functional, organism-based
In short: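 NCI-H292 cells in RPMI 1640 with 10% FBS, seeded at 5 × 10^5/well, then held in 0.5% FBS for 24 h at confluence. Infected with 10 µl of about 6 × 10^6 CFU/ml bacteria for 3 h at 37°C, 5% CO2. Washed, then gentamicin 200 µg/ml with drug for 2 h. Lysed in 1% Triton X-100; intracellular CFU counted on chocolate agar. Three experiments.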

CC[C@H]1OC(=O)[C@H](C)[C@@H](O[C@H]2C[C@@](C)(OC)[C@@H](O)[C@H](C)O2)[C@H](C)[C@@H](O[C@@H]2O[C@H](C)C[C@H](N(C)C)[C@H]2O)[C@](C)(OC)C[C@@H](C)C(=O)[C@H](C)[C@@H](O)[C@]1(C)O [CLARITHROMYCIN]
log10CFU/ml (Haemophilus influenzae [1]): 5.8 | log10CFU/ml (Haemophilus influenzae [2]): 4.6 | Activity (Mus musculus [3]): Active | MIC (Haemophilus influenzae [4]): 64 µg/mL (≈ 85.6 µM) | Activity (Mus musculus [5]): Active | Activity (Mus musculus [6]): Active | Activity (Mus musculus [7]): Active | Activity (Mus musculus [8]): Active | Activity (Mus musculus [9]): Active | Activity (Mus musculus [10]): Active | Activity (Mus musculus [11]): Active | Activity (Mus musculus [12]): Active | Activity (Mus musculus [13]): Active | Activity (Haemophilus influenzae [14]): Active

CC1(C)S[C@@H]2[C@H](NC(=O)[C@H](N)c3ccccc3)C(=O)N2[C@H]1C(=O)O [AMPICILLIN]
MIC (Haemophilus influenzae [4]): 16 µg/mL (≈ 45.8 µM)
